Experimental data of several laboratories.
Protocols differ between the studies behind these lines.
Target: Tyrosine-protein kinase SYK (SYK, Homo sapiens, UniProt P43405)

The remaining binding of `N#CC1(c2ccccn2)CCN(Cc2cc(C(=O)N3CCCC3)c(=O)n3ccccc23)CC1` is reported as 92% (cell-free assay; competition with immobilised ligand; 1 µM).
For `CNC(=O)[C@@H]1CC[C@@H](n2c(-c3ccc4cnccc4c3)nc3ccc(C(=O)NCc4cccc(C(N)=O)c4)cc32)C1`, the remaining binding was 99% (binding; competition with immobilised ligand; 1 µM).
`CCN1CCN(Cc2ccc(C(=O)Nc3ccc(C)c(Oc4ccc5c(c4)CC(=O)N5)c3)cc2C(F)(F)F)CC1` gave a remaining binding of 100% (binding; competition with immobilised ligand; 1 µM).
`CC1CCCN1c1nccc(-c2cnn3ncccc23)n1` (centres unmarked) gave a remaining binding of 100% (binding; 1 µM).
`COc1ccc2c(c1)O[C@H](c1ccc(OC)c(OC)c1)C[C@@H]2NC(=O)C1(c2ccc3c(c2)OC(F)(F)O3)CC1` gave a remaining binding of 100% (cell-free assay; competition with immobilised ligand; 1 µM).
`O=C(Nc1c[nH]nc1C(=O)NC1CCNCC1)c1cc(F)cc(F)c1` gave a remaining binding of 100% (binding; competition with immobilised ligand; 1 µM).
`FC(F)(F)Oc1cccc(-c2cnc3ccc(-c4ccncc4)nn23)c1` gave a remaining binding of 64% (binding; competition with immobilised ligand; 5 µM).
For `O=c1nc(-c2ccccn2)sc2ccccc12`, the remaining binding was 97% (cell-free assay; competition with immobilised ligand; 1 µM).
`O=C(NCCCN1CCOCC1)c1ccc(Nc2nccc(-c3cc4ccccc4s3)n2)cc1` gave a remaining binding of 17% (binding; competition with immobilised ligand; 1 µM).
With `Cc1cnn2ncc(-c3ccnc(N(C)C)n3)c2c1` the remaining binding was 100% (binding; 1 µM).
The remaining binding of `c1cncc(-c2cccc(Nc3nccc(NC4CCCCC4)n3)c2)c1` is reported as 16% (binding; competition with immobilised ligand; 10 µM).
`CN(C)c1ncnc(-c2ccc3nc(Nc4cc(CN5CCN(C(=O)CC(F)(F)F)CC5)ccn4)[nH]c3c2)c1Cl` has a remaining binding of 96% (cell-free assay; competition with immobilised ligand; 1 µM).
`CN(CCCC(F)(F)F)c1nccc(-c2cnn3ncccc23)n1` gave a remaining binding of 76% (binding; 1 µM).
For `CO[C@H]1CC[C@H](CNc2ccc(S(=O)(=O)NC(=O)c3ccc(N4CCN(CC5=C(c6ccc(Cl)cc6)CC(C)(C)CC5)CC4)cc3Oc3cnc4[nH]ccc4c3)cc2[N+](=O)[O-])CC1`, the remaining binding was 62% (cell-free assay; competition with immobilised ligand; 1 µM).
`N[C@@H]1CCN(c2nccc(-c3cnn4ncccc34)n2)C1` gave a remaining binding of 100% (binding; 1 µM).
For `CCC(=O)N[C@H]1CC[C@@H](C(=O)N(C)c2ccc(-c3nc4ccccc4o3)cc2)C1`, the remaining binding was 100% (cell-free assay; competition with immobilised ligand; 1 µM).
For `CN(C)c1nccc(-c2cnn3ncccc23)n1`, the remaining binding was 100% (binding; 1 µM).
The remaining binding of `O=C(NCCCN1CCOCC1)c1ccc(Nc2ncc(Cl)c(-c3ccc(Cl)s3)n2)cc1` is reported as 34% (binding; competition with immobilised ligand; 1 µM).
The remaining binding of `C[C@H]1CCN(c2nccc(-c3cnn4ncccc34)n2)C1` is reported as 82% (binding; 1 µM).
With `O=C(c1ccc(Nc2ncc(Cl)c(-c3cc4ccccc4s3)n2)cc1)N1CCC(N2CCCC2)CC1` the remaining binding was 8.6% (binding; competition with immobilised ligand; 1 µM).
